TRAIL sens C8: caspase-8 TRAIL sensitization; inhibition (viability loss, TRAIL sensitization), % at 10 µM; 360,000 compounds, 1% hits; NB7+C8 cells + TRAIL, ATPlite viability luminescence;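 active means compounds causing at least 50% loss of cell viability in the single-dose screen, relative to plate controls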
HSP90 refold inh: inhibitors of HSP90 luciferase refolding in rabbit reticulocyte lysate. luciferase refolding luminescence, 3 h. inhibition, % at 5.6 µM. AID 1789. 290,000 compounds, 0.91% hits;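 active means inhibition above the screen-wide mean plus 3 SD, computed separately per campaign, cut at about 16% in these data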;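 further: 0% = DMSO wells and 100% = 60 µM geldanamycin wells; inhibitors lower the luminescence because luciferase stays unfolded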
FLuc stim CS: affects firefly luciferase, flagging false hits in luciferase stimulation screens; P08659; ATPlite luciferase biochemical, luminescence, 10 min; 0 = ATP-free wells, 1 = DMSO control; activation factor at 10 µM; 200,000 tested, under 10 active; AID 1027;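 active means luciferase activation factor, scaled between plate controls, of at least 2 with compound at 10 µM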
Target sequence (P08659 whole entry, looked up): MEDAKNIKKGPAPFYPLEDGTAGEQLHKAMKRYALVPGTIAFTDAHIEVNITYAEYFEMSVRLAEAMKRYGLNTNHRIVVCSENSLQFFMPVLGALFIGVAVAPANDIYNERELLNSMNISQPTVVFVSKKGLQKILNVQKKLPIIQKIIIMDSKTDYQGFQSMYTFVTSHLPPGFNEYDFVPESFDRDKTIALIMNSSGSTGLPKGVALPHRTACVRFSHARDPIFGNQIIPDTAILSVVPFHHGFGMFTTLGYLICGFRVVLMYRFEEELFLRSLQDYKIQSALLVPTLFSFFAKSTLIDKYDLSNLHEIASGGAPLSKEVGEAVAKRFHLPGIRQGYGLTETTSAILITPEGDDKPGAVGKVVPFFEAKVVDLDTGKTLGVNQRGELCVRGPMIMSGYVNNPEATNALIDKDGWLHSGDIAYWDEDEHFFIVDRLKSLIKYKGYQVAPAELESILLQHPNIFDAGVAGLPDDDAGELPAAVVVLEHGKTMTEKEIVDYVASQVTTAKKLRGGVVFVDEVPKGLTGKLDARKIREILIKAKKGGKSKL
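test system = cell-free luciferase reagent | medium = PBS as buffer for the ATP substrate | dosing = test compounds dosed from 2 mM stocks in 100% DMSO | incubation = 10 min at ambient temperature | detection = luminescence measurement of luciferase light output | benchmarks = low control with PBS replacing ATP, high control enzyme plus ATP without compound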
PPC-1+TRAIL kill: kills PPC-1 cancer cells in the presence of TRAIL | PPC-1 cells + TRAIL, ATPLite viability luminescence | cell killing (% activity), % at 4 µM or 5 µM | 220,000 compounds, 0.41% hits;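 active means cell killing above 50% in the first pass at 4 µM, then a duplicate retest at 5 µM averaging 50% or more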;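 further: plate controls were cells with TRAIL plus DMSO for no effect and medium-only wells lacking cells for full effect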
FLuc inhib CS: Photinus pyralis luciferase inhibition counter-screen; P08659; ATPLite firefly luciferase biochemical luminescence, 10 min; inhibition, % at 10 µM; 200,000 compounds, 1.5% hits;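 active means inhibition above about 50% when tested at 10 µM, limit read from the data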
Starred values were filed as active, the others as inactive; nt = not tested or not shown; ! = not active in a repeat. A selection: hits, their analogues and other compounds. The true share with any hit is near 2%.

SMILES | TRAIL sens C8 | HSP90 refold inh | FLuc stim CS | PPC-1+TRAIL kill | FLuc inhib CS
O=c1oc2ccccc2cc1-c1nc(-c2ccccc2)no1 | 8 | 1 | 0.3 | 24 | 75*
Cc1ccc(C(=O)Nc2cccc(C(F)(F)F)c2)cc1NC(=O)c1nccnc1N | 54*! | nt | nt | -8 | nt
Cn1cnnc1SCc1ccc(C(=O)N/N=C/c2cccs2)cc1 | 28 | -1 | 0.4 | 23 | 65*
O=C(Nc1ccccc1)c1nc[nH]c1C(=O)Nc1ccccc1F | 50* | nt | nt | nt | nt
Cc1ccc(/C=C/C(=O)Nc2nc3ccccc3[nH]2)cc1 | 23 | -2 | 0.9 | 40 | 12
COc1ccc(/C=C/C(=O)O/N=C(\N)c2ccccn2)cc1OC | 12 | nt | nt | nt | nt
COCCn1c(C)cc(C(=O)COC(=O)c2ccc(Cl)c(S(N)(=O)=O)c2)c1C | 62* | nt | nt | nt | nt
CCOC(=O)NC(=O)CSc1nc(C)cc(C)c1C#N | 72* | 8 | 0.6 | 37 | 36
O=C(CCl)N(CCc1ccccc1)CCc1ccccc1 | 95* | 4 | nt | nt | nt
CCCOc1ccc(/C=N/Nc2ccccn2)cc1OC | 31 | 1 | 0.4 | 25 | 58*
O=C(C[n+]1cc(-c2ccc(F)cc2)n2c1CCC2)Nc1nc(-c2ccccc2)cs1 | 5 | 5 | 1 | 19 | -3
O=C(CNC(=O)c1cccs1)c1ccc(F)cc1 | 41 | 9 | 0.5 | 21 | 52*
CCS(=O)(=O)N1Cc2cc(C(=O)NCCOC)nc(-c3cccc(-c4ccncc4)c3)c2[C@H]1CCO | 7 | nt | nt | nt | nt
Cc1ccc(S(=O)(=O)N2CCN(C(=O)c3ccc(-n4cncn4)c([N+](=O)[O-])c3)CC2)c(C)c1 | -8 | nt | nt | nt | nt
OC(c1cccc(CN2CCCCC2)c1)c1ncc(-c2ccccc2Cl)[nH]1 (stereo not drawn) | -8 | nt | nt | nt | nt
O=C(OCn1ncc(Br)c(Br)c1=O)c1ccccc1Cl | 93* | 5 | 1 | 31 | -1
N/C(=N\OC(=O)c1cccc(Br)c1)c1ccncc1 | 2 | 1 | 0.6 | 15 | 39
Cn1cccc1C(=O)OCC(=O)NC(=O)NC1CCCCC1 | 4 | -1 | 1 | 15 | -4
CCc1nc(N)nc(N)c1-c1ccc(Cl)c(N=[N+]=[N-])c1 | 83* | nt | nt | nt | nt
Cc1nc(NC(=S)NC(=O)COc2ccccc2Cl)ccc1Br | -4 | 0 | 1 | -2 | -1
CCN(C(=O)COC(=O)c1cc(-c2ccc3cc(OC)ccc3c2)nc2ccccc12)C1CCS(=O)(=O)C1 (stereo not drawn) | nt | 1 | 0.2 | 83* | 76*
N/C(=N\OC(=O)/C=C/c1ccccc1Cl)c1cccnc1 | 26 | -5 | nt | 5 | nt
CC(C)c1ccc(NC(=O)Nc2nc(C(N)CCc3ccccc3)cs2)cc1 (stereo not drawn) | 95* | nt | nt | nt | nt
O=C(COC(=O)c1ccc(Br)o1)NCCc1ccccc1 | -8 | 2 | 1 | 10 | -1
Cc1ccc2nc(-c3ccc(NC(=O)CN(c4ccccc4C)S(C)(=O)=O)cc3)sc2c1 | 43* | -1 | 0.6 | 13 | 37
SMILES | TRAIL sens C8 | HSP90 refold inh | FLuc stim CS | PPC-1+TRAIL kill | FLuc inhib CS
COc1ccccc1N1CCN(C(=O)CNC(=O)c2cn(-c3ccccc3OC)c(=O)c3ccccc23)CC1 | 23 | 0 | 0.6 | 28 | 42
CC1CCCCCCC1OC(=O)c1ccccc1C(=O)O (stereo not drawn) | -14 | nt | nt | nt | nt
O=C(Nc1cccc(S(=O)(=O)N2CCCC2)c1)c1cc(-c2ccccn2)nc2ccccc12 | -5 | -1 | 1 | 7 | -2
CCOC(=O)c1ccc(N2C(=O)CC(C)(CC)CC2=O)cc1 | -19 | -5 | nt | 3 | nt
Brc1ccc2nc(-c3c[nH]c4ccccc34)cn2c1 | 37 | 5 | 0.4 | 12 | 58*
Cc1sc(NC(=O)c2cccs2)nc1-c1ccccc1 | 9 | 0 | 0.9 | -1 | 5
COc1cccc(C=Nc2ccccc2C#N)c1O | -1 | 0 | 0.1 | 14 | 89*
COc1ccc(-c2cc(C(=O)OCC(=O)N3CCOCC3)c3ccccc3n2)cc1 | 62* | nt | nt | nt | nt
COc1ccc(-c2nn(-c3ccccc3)cc2/C=N/N2C(=O)CSC2=S)cc1 | 69* | 0 | 1.1 | -12 | -6
Cc1cc(Nc2ccc(C)c(C)c2)c2ccccc2n1 | 6 | 3 | nt | nt | nt
CCCS(=O)(=O)NC(=O)C1(C)CCCN(C(=O)COc2ccccc2)C1 (stereo not drawn) | 0 | nt | nt | nt | nt
COc1ccccc1C(=O)Nc1ccc2oc(-c3ccc(F)cc3)nc2c1 | 13 | 4 | 1 | 53* | -2
O=C(COC(=O)COc1ccc(Br)cc1)NNC(=O)c1ccccc1 | -13 | nt | nt | nt | nt
CC(OC(=O)Cn1[nH]c(=O)c2ccccc2c1=O)C(=O)c1ccccc1 (stereo not drawn) | 5 | -1 | nt | nt | nt
COC(=O)c1sccc1N/N=C/c1cccc(Oc2ccccc2)c1 | 7 | 17* | 0.9 | 26 | 13
CCOc1ncccc1C(=O)N1CCN(S(=O)(=O)c2ccc3c(c2)OCCO3)CC1 | 8 | nt | nt | nt | nt
O=C(CCCn1c(=O)c2ccccc2n(Cc2ccccc2)c1=O)NCc1ccco1 | 3 | 8 | 1 | -1 | -3
CCC(=O)OCC(=O)N=c1sccn1Cc1ccc(C)cc1 | 4 | -6 | nt | nt | nt
Cn1c(=NC(=O)c2cccc([N+](=O)[O-])c2)sc2ccccc21 | 57* | -1 | 0.9 | -1 | 8
Cc1cccc(Nc2nc(N)nc(CCl)n2)c1 | 90* | 12 | nt | 14 | nt
O=C(NCc1ccncc1)[C@@H]1CCCN1C(=O)[C@@H]1CCCN1C(=O)c1ccccc1 | -16 | nt | nt | nt | nt
Cc1cc(C)c(NC(=O)C2CCN(S(C)(=O)=O)CC2)c(C)c1 | 2 | nt | nt | nt | nt
COc1cccc(OC)c1C(=O)Nc1cccc(-c2ccc(N3CCOCC3)nn2)c1 | 73* | nt | nt | nt | nt
O=C(Nc1ccc(N2CCCCC2)cc1)c1ccc2ccccc2n1 | 42 | -3 | 0.5 | 45 | 54*
C[n+]1c(-c2ccccc2)cc2c(=Cc3ccccc3)c3ccccc3n21 | 81* | nt | nt | nt | nt
O=C(/C=C/c1ccco1)Nc1ccccc1C(=O)O | 48* | 7 | 0.2 | 20 | 80*
Cc1cc(-c2ccccc2)nc(N/N=C/c2ccc(N(C)C)cc2)n1 | 15 | nt | nt | nt | nt
O=C(CCC(=O)Nc1ccccc1)NNC(=O)COc1ccccc1 | -7 | 0 | 1 | 37 | -1
O=C(c1cc(-c2ccc3c(c2)OCO3)on1)N1CCOCC1 | 42 | 15 | 0.3 | 24 | 70*

Source: PubChem (several laboratories)
